The text below walks through data of ChEMBL document CHEMBL4715687, “A benzoxazole derivative as an inhibitor of anaerobic choline metabolism by human gut microbiota” (RSC Med Chem, 2020).

Calls of active or inactive are those of the source. The calls are words filed in the database; no cut-off is given here.

For orientation: EC50 means the concentration at which the effect is half-maximal. For orientation: IC50 means the concentration needed to halve the response being measured. The term Kd denotes a measure of binding affinity in units of concentration. Read a low Kd as tighter binding.

A short description of data set [1]: Inhibition of CutC in Escherichia coli MS 200-1 assessed as reduction in d9-TMA formation using d9-choline chloride as substrate incubated for 4 hrs under anaerobic condition by LC-MS-MS analysis.
Data set [2] in a line: Inhibition of CutC (unknown origin) in human feces assessed as reduction in TMA production using choline as substrate by LC-MS/MS analysis. Format: tissue-based, Bacteria.
Data set [3] in a line: Metabolic stability in human intestinal S9 fraction assessed as parent compound remaining at 33 uM incubated for 2 hrs by LC/MS/MS analysis. Format: ADME, subcellular, Intestine. The conditions noted are these: read-out: Stabilty. In outline:
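Mixed-gender human intestinal S9 (4 mg mL−1 stock) in 100 mM potassium phosphate pH 7.4 with NADPH cofactor, 6 mM MgCl2 and 1 mM EDTA. Compound at 33 μM final, in triplicate, 2 h at 37 °C. No-cofactor negative control. Supernatant diluted and percent intact compound quantified by LC-MS/MS.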

The target of data set [4] is T1, Choline trimethylamine-lyase (Desulfovibrio alaskensis, UniProt Q30W70).
T1 sequence (Q30W70 whole entry): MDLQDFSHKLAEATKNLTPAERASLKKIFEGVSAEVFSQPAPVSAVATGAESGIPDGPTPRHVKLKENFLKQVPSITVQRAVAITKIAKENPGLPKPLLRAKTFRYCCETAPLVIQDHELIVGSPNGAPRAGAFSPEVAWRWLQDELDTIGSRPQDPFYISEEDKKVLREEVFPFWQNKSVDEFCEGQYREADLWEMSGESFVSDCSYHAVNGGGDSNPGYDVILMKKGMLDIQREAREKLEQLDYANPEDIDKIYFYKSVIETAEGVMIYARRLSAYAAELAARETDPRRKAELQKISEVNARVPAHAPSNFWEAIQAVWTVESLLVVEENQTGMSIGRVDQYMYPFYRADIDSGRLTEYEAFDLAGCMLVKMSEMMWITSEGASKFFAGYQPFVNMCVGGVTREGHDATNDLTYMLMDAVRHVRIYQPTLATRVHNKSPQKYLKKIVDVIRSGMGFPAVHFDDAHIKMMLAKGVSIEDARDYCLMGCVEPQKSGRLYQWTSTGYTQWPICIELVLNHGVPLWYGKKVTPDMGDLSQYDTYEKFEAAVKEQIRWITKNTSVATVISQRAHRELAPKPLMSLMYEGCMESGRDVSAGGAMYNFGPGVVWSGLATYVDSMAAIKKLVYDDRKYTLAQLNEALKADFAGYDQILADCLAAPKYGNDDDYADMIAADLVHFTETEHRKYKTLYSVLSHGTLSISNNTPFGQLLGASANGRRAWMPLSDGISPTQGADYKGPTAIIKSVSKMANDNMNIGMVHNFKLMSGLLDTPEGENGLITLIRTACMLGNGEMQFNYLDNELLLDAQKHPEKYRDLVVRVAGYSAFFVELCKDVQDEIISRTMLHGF
The data set is described as follows: (§1) Inhibition of N-terminal His6-tagged Desulfovibrio desulfuricans G20 CutC encoding 52 residues assessed as reduction in acetaldehyde using choline as substrate in presence of NADH-dependent yeast alcohol dehydrogenase by UV-Vis absorbance based assay.

Data set [5] deals with Bacteria. The data set is described as follows: Binding affinity to CutD (unknown origin) by CM5 sensor chip immobilization based surface plasmon resonance analysis. On the technique in general: In SPR one partner is held on a chip, and binding of the other changes the refractive index at the surface.
The next data set deals with Saccharomyces cerevisiae. The data set is described as follows: Effect on alcohol dehydrogenase activity in yeast at 5 to 50 uM in presence of NADH by colorimetric assay. To be noted: dose 5-50 µM.
The target of data set [6] is T2, Choline trimethylamine-lyase (Desulfovibrio alaskensis) (UniProt Q30W70).
T2 sequence (whole entry): T1 sequence (Q30W70 whole entry)
Described as §1.

The nature of data set [7]: (§2) Binding affinity to CutC (unknown origin) by CM5 sensor chip immobilization based surface plasmon resonance analysis. Details: species or system Bacteria.
Data set [8] deals with Bacteria. Described as §2.
In a further data set the test system is Escherichia coli. The data set is described as follows: Effect on d9-choline uptake in Escherichia coli MS 200-1 at 50 uM incubated for 15 mins by LC-MS/MS analysis. Format: functional.
Data set [9] deals with Bacteria. The data set is described as follows: Non-competitive inhibition of CutC (unknown origin) assessed as reduction in Vmax with constant Km using choline as substrate at 5 uM by Lineweaver-Burk plot based Michelis-Menten analysis. A digest of the protocol: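 D. desulfuricans G20 CutC (20 μM) activated by CutD (40 μM) with dithionite (150 μM) and SAM (200 μM), anaerobic, in 50 mM potassium phosphate pH 8.0 with 50 mM KCl for 1 h, then diluted 20-fold. Coupled to yeast ADH (0.4 μM) with NADH (200 μM). Choline varied, inhibitor absent or at 5 μM. A340 read every 20 s for 10 min. Kinetics by Michaelis–Menten and Lineweaver–Burk plots, n = 3.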

As for `CN1CC=C[C@H](O)C1`, the EC50 in data set [1] came to 11 µM; in data set [2], 83.9 µM.

Consider `COc1cc(CCNC(=O)NC2CCCCC2CO)ccc1F` (stereo unspecified), for which the remaining at 2 h, 33 µM in [3] is greater than 90%. In addition, the IC50 in data set [4] turned out to be 212 µM. Also, the half-maximal effective concentration (EC50) in data set [1] is 409 µM.

Regarding `CC(C)Nc1cccc(C(=O)NCCCN2CCC(O)CC2)c1`, in [3], the remaining at 2 h, 33 µM is greater than 90%. Also, in data set [4], the half-inhibitory concentration (IC50) stood at 210 µM. Also, the EC50 in [1] was determined as 376 µM.

As to `O=C1NCCCCC1NC(=O)N1CCCc2cc(F)ccc21` (stereo unspecified), the remaining at 2 h, 33 µM in data set [3] was greater than 90%. In data set [4], the IC50 was greater than 500 µM. Further, the concentration for a half-maximal effect (EC50) in data set [1] is greater than 1000 µM.

In the case of `Cc1cccc(NC2CCN(C(=O)Nc3cn[nH]c3)CC2)n1`, in data set [3], the remaining at 2 h, 33 µM is greater than 90%. Moreover, the IC50 in data set [4] turned out to be 85 µM. For the same molecule, the EC50 in data set [1] was 143 µM.

`O=C(Nc1ccc(N2CCOCC2)nc1)NC1CCCCNC1=O` (stereo unspecified): in [3], the remaining at 2 h, 33 µM was greater than 90%. Also, the IC50 in data set [4] was 167 µM. Moreover, the EC50 in data set [1] was determined as 298 µM.

Take `C[N+](C)(C)CC=O` [BETAINE ALDEHYDE]: in [4], the IC50 was found to be 26 µM.

Turning to `O=S(=O)(NCC1CCCC1O)c1ccc2cn[nH]c2c1` (stereo unspecified), the remaining at 2 h, 33 µM in [3] is greater than 90%. In data set [4], the 50% inhibitory concentration (IC50) came out at 301 µM. Further, the EC50 in data set [1] turned out to be 488 µM.

In the case of `Cn1c(N)nc2c(ncn2[C@@H]2O[C@H](CO)[C@@H](O)[C@H]2O)c1=O`, the remaining at 2 h, 33 µM in [3] was greater than 90%. Further, the IC50 in [4] turned out to be 110 µM. In addition, in data set [1], the concentration for a half-maximal effect (EC50) turned out to be 175 µM.

As to `CN1CCC(NC(=O)NCCNc2ccccn2)CC1`, the remaining at 2 h, 33 µM in [3] was greater than 90%. In addition, the IC50 in data set [4] amounted to 199 µM. In addition, in data set [1], the EC50 was 354 µM.

Turning to `O=C(NC1CC1)C1CCN(Cc2nc3cc(F)ccc3o2)CC1`, in data set [3], the remaining at 2 h, 33 µM is greater than 90%. For the same molecule, the outcome in the data set with Bacteria [5] was Active. Also, the outcome with Saccharomyces cerevisiae and with Escherichia coli was inactive. Also, the 50% inhibitory concentration (IC50) in [4] stood at 2.4 µM. Moreover, in [6], the inhibition entry was “Dose-dependent effect”. The same molecule registered a dissociation constant Kd in data set [7] of 4.05 µM. Moreover, in the data set with Bacteria [8], the Activity entry is “Dose-dependent effect”. The 50% effective concentration (EC50) was determined as 5.4 µM in data set [1] and 38 µM in [2]. Also, the inhibition entry in the data set on Bacteria [9] was “Active”.

With `O=C(NC1CCCCC1CO)c1cc(F)cc2[nH]cnc12` (stereo unspecified), in data set [3], the remaining at 2 h, 33 µM is greater than 90%. Moreover, the concentration for half-maximal inhibition (IC50) in [4] is greater than 500 µM. Also, the half-maximal effective concentration (EC50) in [1] is greater than 1000 µM.

As for `O=C(NCc1nc(-c2ccccc2)n[nH]1)NC1CCC(O)CC1` (stereo unspecified), the remaining at 2 h, 33 µM in [3] is greater than 90%. In data set [4], the IC50 is 49 µM. In addition, in data set [1], the concentration for a half-maximal effect (EC50) came out at 79 µM.

Turning to `Cc1ccc(-n2nc(NC3CCN(C(N)=O)CC3)cc2C)cc1`, in data set [3], the remaining at 2 h, 33 µM is greater than 90%. The 50% inhibitory concentration (IC50) in data set [4] was greater than 500 µM. The concentration for a half-maximal effect (EC50) in [1] is greater than 1000 µM.

Regarding `Cc1cc(C(=O)NC2CCNCC2)no1`, in data set [3], the remaining at 2 h, 33 µM was greater than 90%. In data set [4], the IC50 was greater than 500 µM. The EC50 in data set [1] is greater than 1000 µM.

On to `O=C(CCc1ccccc1OC(F)(F)F)NC1CCCCNC1=O` (stereo unspecified), for which the remaining at 2 h, 33 µM in data set [3] is greater than 90%. For the same molecule, the 50% inhibitory concentration (IC50) in data set [4] was greater than 500 µM. Besides, the concentration for a half-maximal effect (EC50) in data set [1] was greater than 1000 µM.

As to `CC(O)CNC(=O)NC1CCN(Cc2ccccn2)CC1` (stereo unspecified), in data set [3], the remaining at 2 h, 33 µM is greater than 90%. The half-inhibitory concentration (IC50) in [4] is 73 µM. Further, the concentration for a half-maximal effect (EC50) in [1] worked out at 87 µM.
